How the values were obtained:
[1] = target: Hypoxia-inducible factor 1-alpha (Homo sapiens, UniProt Q16665); experiment: Inhibition of hypoxia-induced HIF1alpha protein accumulation in human Hep3B cells treated for 30 mins measured after 12 hrs by Western blot analysis; format: functional, cell-based, Hep 3B2; details: for inhibition: Hep 3B2
Outline: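 Hep3B cells (DMEM, 10% FBS, 37 °C) were pretreated with a range of compound concentrations for 30 min, then kept 12 h under normoxia or hypoxia (1% O2, 94% N2, 5% CO2, 37 °C). HIF-1α was detected by western blot with a mouse monoclonal anti-HIF-1α antibody. Topoisomerase-1 was probed as the loading control.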

[2] = Cytotoxicity against human Hep3B cells after 24 hrs by MTT assay; format: cell-based; details: hep 3b2, 24 h
[3] = Inhibition of NF-kappaB activity in human HeLa cells by SEAP reporter assay; format: cell-based
Outline: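 HeLa cells grown in DMEM with 10% FBS and penicillin/streptomycin at 37 °C, 5% CO2. NF-κB activity read by a secreted alkaline phosphatase (SEAP) reporter, with celastrol as positive control. Values are IC50s, mean ± SD from three experiments.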

Hep 3B2 = experiment: Inhibition of hypoxia-induced VEGF protein secretion in human Hep3B cells after 16 hrs by ELISA; format: functional, cell-based
Outline: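 Hep3B cells were seeded at 2 × 10^5 per well and exposed to a range of concentrations for 16 h under normoxia or hypoxia (1% O2, 5% CO2, 37 °C). VEGF in the culture supernatant was quantified with a DuoSet sandwich ELISA. 17-DMAG served as positive control. IC50s are mean ± SD from three experiments.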

[4] = Inhibition of hypoxia-induced HIF1alpha protein accumulation in human Hep3B cells treated for 30 mins measured after 12 hrs by Western blot analysis; details: hep 3b2

SMILES | IC50 [1] | Activity [2] | IC50 [3] | IC50 (Hep 3B2) | inhibition [1] | IC50 [4]
CC(=O)OC(C)(C)/C=C/C(=O)[C@](C)(O)[C@H]1[C@H](O)C[C@@]2(C)[C@@H]3CC=C4[C@@H](C[C@H](O)C(=O)C4(C)C)[C@]3(C)C(=O)C[C@]12C [CUCURBITACIN B] | 270 nM | Non-toxic |  |  |  | 
CC(=O)OC(C)(C)/C=C/C(=O)[C@](C)(O)[C@H]1[C@H](O)C[C@@]2(C)[C@@H]3CC=C4[C@H](C[C@H](O)C(=O)C4(C)C)[C@]3(C)C(=O)C[C@]12C [CUCURBITACIN B] |  |  | 61 nM | 310 nM | Dose-dependent effect | 
COc1cc(O)cc2c1/C(=C\c1ccc(O)cc1)C(=O)O2 | 690 nM | Non-toxic | 560 nM | 930 nM | Dose-dependent effect | 
CC1=CC(=O)CC(C)(C)[C@@]1(O)/C=C/[C@@H](C)O [BLUMENOL A] | 15800 nM | Non-toxic | 12300 nM | 26200 nM |  | 
COc1cc(/C=C/c2ccc(OC)c(O)c2)oc(=O)c1 | 810 nM | Non-toxic | 400 nM | 1040 nM | Dose-dependent effect | 
CC1=C(O)C(=O)C=C2C1=CC=C1[C@@]2(C)CC[C@@]2(C)[C@@H]3C[C@](C)(C(=O)O)CC[C@]3(C)CC[C@]12C [CELASTROL] |  |  | 150 nM |  |  | 
CO[C@H]1/C=C\C=C(/C)C(=O)NC2=CC(=O)C(NCCN(C)C)=C(C[C@@H](C)C[C@H](OC)[C@H](O)[C@@H](C)/C=C(\C)[C@@H]1OC(N)=O)C2=O [ALVESPIMYCIN] |  |  |  |  |  | 57 nM

Source: ChEMBL document CHEMBL1165938, “An isoaurone and other constituents from Trichosanthes kirilowii seeds inhibit hypoxia-inducible factor-1 and nuclear factor-kappaB” (J Nat Prod, 2010)
